Data reported in ChEMBL document CHEMBL1122443, “Synthesis and antitumor evaluation of selected 5,6-disubstituted 1(2)H-indazole-4,7-diones” (1983).
Active and inactive are the calls of the source. The rule behind the calls is not given here.

Legend:
Mus musculus [1] = test: Antitumor activity in CF1 mice bearing Ehrlich ascites carcinoma measured as percentage inhibition at 5 mg/kg; type: functional
How it was run: (§1)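 Ehrlich ascites model in male CF1 mice (22–25 g): 2 × 10⁶ cells ip on day 0, ip dosing days 1–8, kill on day 9. Percent inhibition = 100 − [(treated volume × treated ascrit)/(control volume × control ascrit)]. Greater than 80% was taken as significant. Vehicle was 0.05% Tween 80, alone or with 5% absolute EtOH. 6-Mercaptopurine was the positive control.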

Mus musculus [2] = test: Antitumor activity in CF1 mice bearing Ehrlich ascites carcinoma measured as percentage inhibition at 8 mg/kg; type: functional; how it was run: as §1
Mus musculus [3] = test: Antitumor activity in CF1 mice bearing Ehrlich ascites carcinoma measured as survivors on day 9 at 3 mg/kg; 5/6; type: functional
Mus musculus [4] = test: Antitumor activity in CF1 mice bearing Ehrlich ascites carcinoma measured as ascites volume at 3 mg/kg; type: functional
How it was run: (§2)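 Male CF1 mice (22–25 g) received 2 × 10⁶ Ehrlich carcinoma cells ip on day 0. Dosing was ip daily on days 1–8, with sacrifice on day 9. Ascites fluid volume per mouse and ascrit (packed cell volume) were measured for each group. Vehicle was 0.05% Tween 80, or 5% absolute EtOH in 0.05% Tween 80, used for both compound and control. 6-Mercaptopurine was the positive control.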

Mus musculus [5] = test: Antitumor activity in CF1 mice bearing Ehrlich ascites carcinoma measured as ascites volume at 5 mg/kg; type: functional; how it was run: as §2
Mus musculus [6] = test: Antitumor activity in CF1 mice bearing Ehrlich ascites carcinoma measured as ascites volume at 8 mg/kg; type: functional; how it was run: as §2
Mus musculus [7] = test: Antitumor activity in CF1 mice bearing Ehrlich ascites carcinoma measured as survivors on day 9 at 5 mg/kg; 4/6; type: functional
Mus musculus [8] = test: Antitumor activity in CF1 mice bearing Ehrlich ascites carcinoma measured as survivors on day 9 at 8 mg/kg; 4/6; type: functional
Mus musculus [9] = test: Antitumor activity in CF1 mice bearing Ehrlich ascites carcinoma measured as percentage inhibition at 3 mg/kg; IA= inactive; type: functional, organism-based; design: dose 3 mg/kg
How it was run: (§3)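 In the Ehrlich ascites model, male CF1 mice (22–25 g) received 2 × 10⁶ cells ip on day 0 and compound ip on days 1–8, with a vehicle of 0.05% Tween 80 ± 5% EtOH. Ascites volume and ascrit were taken on day 9. % inhibition = 100 − [(vol × ascrit, treated)/(vol × ascrit, control)], with >80% taken as significant.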

Mus musculus [10] = test: Antitumor activity in CF1 mice bearing Ehrlich ascites carcinoma measured as percent ascrit packed cell volume at 3 mg/kg; type: functional; how it was run: as §2
Mus musculus [11] = test: Antitumor activity in CF1 mice bearing Ehrlich ascites carcinoma measured as percent ascrit packed cell volume at 5 mg/kg; type: functional; how it was run: as §2
Mus musculus [12] = test: Antitumor activity in CF1 mice bearing Ehrlich ascites carcinoma measured as percent ascrit packed cell volume at 8 mg/kg; type: functional; how it was run: as §2
Mus musculus [13] = test: Antitumor activity in CF1 mice bearing Ehrlich ascites carcinoma measured as percentage inhibition at 50 mg/kg; type: functional; how it was run: as §1
Mus musculus [14] = test: Antitumor activity in 18 CF1 mice bearing Ehrlich ascites carcinoma measured as survivors on day 9 at 50 mg/kg; 16/18; type: functional
Mus musculus [15] = test: Antitumor activity in CF1 mice bearing Ehrlich ascites carcinoma measured as ascites volume at 50 mg/kg; type: functional; how it was run: as §2
Mus musculus [16] = test: Antitumor activity in CF1 mice bearing Ehrlich ascites carcinoma measured as percent ascrit packed cell volume at 50 mg/kg; type: functional; how it was run: as §2
Mus musculus [17] = test: Antitumor activity in CF1 mice bearing Ehrlich ascites carcinoma measured as ascites volume at 0.5 mg/kg; type: functional
How it was run: (§4)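 Ehrlich ascites cells (2 × 10⁶) were implanted ip in male CF1 mice (22–25 g) on day 0. Dosing was ip on days 1–8 in 0.05% Tween 80 or 5% EtOH/0.05% Tween 80, with vehicle controls. Mice were killed on day 9, and ascites fluid volume per mouse was measured.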

Mus musculus [18] = test: Antitumor activity in CF1 mice bearing Ehrlich ascites carcinoma measured as percentage inhibition at 0.5 mg/kg; IA= inactive; type: functional, organism-based; design: dose 0.5 mg/kg; how it was run: as §3
Mus musculus [19] = test: Antitumor activity in CF1 mice bearing Ehrlich ascites carcinoma measured as percentage inhibition at 1 mg/kg; type: functional; how it was run: as §3
Mus musculus [20] = test: Antitumor activity in CF1 mice bearing Ehrlich ascites carcinoma measured as survivors on day 9 at 1 mg/kg; 6/6; type: functional
Mus musculus [21] = test: Antitumor activity in CF1 mice bearing Ehrlich ascites carcinoma measured as ascites volume at 1 mg/kg; type: functional; how it was run: as §4
Mus musculus [22] = test: Average days survived for treated / average days survived for control at 0.5 (mg/kg); 10.5/9.2; type: functional
Mus musculus [23] = test: Average days survived for treated / average days survived for control at 1 (mg/kg); 13.3/9.2; type: functional
Mus musculus [24] = test: Average days survived for treated / average days survived for control at 2 (mg/kg); 12.6/9.2; type: functional
Mus musculus [25] = test: Average days survived for treated / average days survived for control at 3 (mg/kg); 10.2/9.2; type: functional
Mus musculus [26] = test: Average days survived for treated / average days survived for control at 5 (mg/kg); 11/9.2; type: functional
Mus musculus [27] = test: Antitumor activity in CF1 mice bearing Ehrlich ascites carcinoma measured as survivors on day 9 at 5 mg/kg; 6/6; type: functional
Mus musculus [28] = test: Antitumor activity in CF1 mice bearing Ehrlich ascites carcinoma measured as percent ascrit packed cell volume at 1 mg/kg; type: functional
How it was run: (§5)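 CF1 male mice (22–25 g) were inoculated ip with 2 × 10⁶ Ehrlich cells on day 0 and treated ip on days 1–8 in 0.05% Tween 80 or 5% EtOH/0.05% Tween 80 vehicle. On day 9 the mice were sacrificed, and the ascrit (packed cell volume) of the ascites fluid was determined.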

Mus musculus [29] = test: Antitumor activity in CF1 mice bearing Ehrlich ascites carcinoma measured as percent ascrit packed cell volume at 0.5 mg/kg; type: functional; how it was run: as §5
Mus musculus [30] = test: Anti tumor activity in mice bearing lymphocytic leukemia P-388 at 0.5 mg/kg; type: functional
How it was run: (§6)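 Male BDF1 mice (20–23 g) were inoculated ip with 1 × 10⁶ P-388 leukemia cells on day 0. Compound was given ip once daily on days 1–14 in 0.05% Tween 80 vehicle, with a vehicle control group and 5-fluorouracil as positive control. Activity was scored as % T/C, average days survived treated/control, with >125% taken as significant.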

Mus musculus [31] = test: Anti tumor activity in mice bearing lymphocytic leukemia P-388 at 1 mg/kg; type: functional; how it was run: as §6
Mus musculus [32] = test: Anti tumor activity in mice bearing lymphocytic leukemia P-388 at 2 mg/kg; type: functional; how it was run: as §6
Mus musculus [33] = test: Anti tumor activity in mice bearing lymphocytic leukemia P-388 at 3 mg/kg; type: functional; how it was run: as §6
Mus musculus [34] = test: Anti tumor activity in mice bearing lymphocytic leukemia P-388 at 5 mg/kg; type: functional; how it was run: as §6
Mus musculus [35] = test: Anti tumor activity in mice bearing lymphocytic leukemia P-388 at 10 mg/kg; Toxic; type: functional, organism-based; design: dose 10 mg/kg; how it was run: as §6
Mus musculus [36] = test: Antitumor activity in CF1 mice bearing Ehrlich ascites carcinoma measured as survivors on day 9 at 0.5 mg/kg; 5/6; type: functional

CC(=O)NC1=C(Cl)C(=O)c2c(cnn2C(C)=O)C1=O
inhibition in vivo at 5 mg/kg (Mus musculus [1]): 95.6% | inhibition in vivo at 8 mg/kg (Mus musculus [2]): 25.5% | Survivors (Mus musculus [3]): 5 | ascites volume (Mus musculus [4]): 2.9 ml mouse-1 | ascites volume (Mus musculus [5]): 0.3 ml mouse-1 | ascites volume (Mus musculus [6]): 0.75 ml mouse-1 | Survivors (Mus musculus [7]): 4 | Survivors (Mus musculus [8]): 4 | inhibition (Mus musculus [9]): inactive | packed cell volume (Mus musculus [10]): 45.5% | packed cell volume (Mus musculus [11]): 5.9% | packed cell volume (Mus musculus [12]): 31.7%

Sc1ncnc2nc[nH]c12 [MERCAPTOPURINE ANHYDROUS]
inhibition in vivo at 50 mg/kg (Mus musculus [13]): 96.3% | Survivors (Mus musculus [14]): 16 | ascites volume (Mus musculus [15]): 0.2 ml mouse-1 | packed cell volume (Mus musculus [16]): 10.5%

O=C1C(N2CC2)=C(Cl)C(=O)c2n[nH]cc21
inhibition in vivo at 5 mg/kg (Mus musculus [1]): 92.5% | ascites volume (Mus musculus [17]): 0.38 ml mouse-1 | inhibition (Mus musculus [18]): inactive | inhibition in vivo at 1 mg/kg (Mus musculus [19]): 95% | Survivors (Mus musculus [20]): 6 | ascites volume (Mus musculus [21]): 0.32 ml mouse-1 | ascites volume (Mus musculus [5]): 0.15 ml mouse-1 | Average survival (days) (Mus musculus [22]): 10.5 | Average survival (days) (Mus musculus [23]): 13.3 | Average survival (days) (Mus musculus [24]): 12.6 | Average survival (days) (Mus musculus [25]): 10.2 | Average survival (days) (Mus musculus [26]): 11 | Survivors (Mus musculus [27]): 6 | packed cell volume (Mus musculus [28]): 5.8% | packed cell volume (Mus musculus [11]): 49.4% | packed cell volume (Mus musculus [29]): 44% | T/C (Mus musculus [30]): 114% | T/C (Mus musculus [31]): 145% | T/C (Mus musculus [32]): 137% | T/C (Mus musculus [33]): 111% | T/C (Mus musculus [34]): 120% | T/C (Mus musculus [35]): Toxic | Survivors (Mus musculus [36]): 5
